In general, IC50 refers to the concentration that gives 50% inhibition. A word on the GI50: it is the concentration at which growth is held to half of that of the control. Low values mean greater sensitivity of the cells, high ones lower sensitivity of the cells.

We go through 14 compounds from ChEMBL document CHEMBL4145463, “New insights into structure-activity relationship of ipomoeassin F from its bioisosteric 5-oxa/aza analogues” (Eur J Med Chem, 2018).

Assay [1] relates to MDA-MB-231. Nature of the assay: Cytotoxicity against human MDA-MB-231 cells assessed as reduction in cell viability after 72 hrs by Alamar Blue assay. Conditions: MDA-MB-231, 72 h. Format: functional, cell-based. The procedure, abridged: (§1)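 Cells were seeded at 5,000 per well and preincubated 24 h at 37 °C in 5% CO2. They were then exposed for 72 h to gradient dilutions in complete DMEM/HIGH medium, made from 10 mM DMSO stocks, with DMSO below 0.5%. Fresh medium with 10% AlamarBlue was incubated 3 h and read at 580 nm (620 nm reference). Viability was taken versus DMSO-treated cells, and IC50 was fitted from viability–concentration plots; triplicate.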

Assay [2] concerns MCF7. As to the kind of experiment: Cytotoxicity against human MCF7 cells assessed as reduction in cell viability after 72 hrs by MTT assay. It is filed as functional, cell-based. Conditions: MCF7, 72 h.
Assay [3] relates to MCF-10A. As to the kind of experiment: Cytotoxicity against human MCF10A cells assessed as reduction in cell viability after 72 hrs by Alamar Blue assay. It is filed as cell-based. The gist of the method: as §1
Background: Alamar Blue is a resazurin reagent that responds to reducing activity.

The test system of assay [4] is MDA-MB-435. Nature of the assay: Cytotoxicity against human MDA-MB-435 cells after 72 hrs. It is filed as functional, cell-based. The following applies: MDA-MB-435, 72 h.
For assay [5], the system named is A2780. Nature of the assay: Cytotoxicity against human A2780 cells after 72 hrs. Conditions: A2780, 72 h. It is filed as functional, cell-based.
Assay [6] in a line: Cytotoxicity against human H522-T1 cells after 72 hrs. It is filed as functional, cell-based. Conditions: H522-T1, 72 h.
The test system of assay [7] is U-937. Nature of the assay: Cytotoxicity against human U937 cells after 72 hrs. Format: functional, cell-based. The following applies: U-937, 72 h.
The subject of assay [8] is HT-29. Nature of the assay: Cytotoxicity against human HT-29 cells after 72 hrs. It is filed as functional, cell-based. Conditions: HT-29, 72 h.
The subject of assay [9] is L929. As to the kind of experiment: Cytotoxicity against mouse L929 cells after 72 hrs. Conditions: L929, 72 h. Format: cell-based.
The subject of assay [10] is Panel NCI-60 (60 carcinoma cell lines). Nature of the assay: Growth inhibition of human NCI60 cells after 48 hrs by SRB assay. Format: functional.
Assay [11] relates to HeLa. Nature of the assay: Cytotoxicity against human HeLa cells after 72 hrs. Format: functional, cell-based.

With `C/C=C(\C)C(=O)O[C@@H]1[C@@H](O)[C@@H]2O[C@H]3[C@H](O[C@@H](CCCCC)C/C=C\CCOC(=O)CCC(=O)OC[C@@H](O2)[C@H]1OC(=O)/C=C/c1ccccc1)O[C@H](C)[C@H](OC(C)=O)[C@@H]3O`, the IC50 in assay [1] is 260 nM; in assay [2], 816 nM.
With `C/C=C(\C)C(=O)O[C@@H]1[C@@H](O)[C@@H]2O[C@H]3[C@H](O[C@@H](CCCCC)CCCCCOC(=O)CCC(=O)OC[C@@H](O2)[C@H]1OC(=O)/C=C/c1ccccc1)O[C@H](C)[C@H](OC(C)=O)[C@@H]3O`, the IC50 in assay [1] is 31.5 nM; in assay [2], 81.2 nM; in assay [3] it was 26.9 nM.
As to `C/C=C(\C)C(=O)O[C@@H]1[C@@H](O)[C@@H]2O[C@H]3[C@H](O[C@@H](CCCCC)CCCCCCC(=O)CCC(=O)OC[C@@H](O2)[C@H]1OC(=O)/C=C/c1ccccc1)O[C@H](C)[C@H](OC(C)=O)[C@@H]3O`, the IC50 was found to be 9.4 nM in assay [4]; 36 nM in [5]; 12.9 nM in assay [6]; 2.6 nM in [7]; 5.1 nM in assay [3]; 4.2 nM in assay [8]. The compound further had an IC50 in assay [9] of 7.4 nM. The same compound yielded a GI50 in assay [10] of 30 nM.
On to `C/C=C(\C)C(=O)O[C@@H]1[C@@H](O)[C@H](O[C@H]2[C@H](O[C@@H](CCCCC)CCCCC/N=C3/CCC(=O)O3)O[C@H](C)[C@H](OC(C)=O)[C@@H]2O)O[C@H](COC(=O)/C=C/c2ccccc2)[C@H]1O`, for which the IC50 in assay [1] and in assay [2] was more than 25000 nM each time.
On to `C/C=C(\C)C(=O)O[C@@H]1[C@@H](O)[C@@H]2O[C@H]3[C@H](O[C@@H](CCCCC)CCCCOC(=O)CCC(=O)OC[C@@H](O2)[C@H]1OC(=O)/C=C/c1ccccc1)O[C@H](C)[C@H](OC(C)=O)[C@@H]3O`, for which the IC50 in assay [1] is 290 nM; in assay [2], 710 nM.
`C/C=C(\C)C(=O)O[C@@H]1[C@@H](O)[C@@H]2O[C@H]3[C@H](O[C@@H](CCCCC)CCCCCNC(=O)CCC(=O)OC[C@@H](O2)[C@H]1OC(=O)/C=C/c1ccccc1)O[C@H](C)[C@H](OC(C)=O)[C@@H]3O`: the values for the IC50 in assay [1], in assay [2] and in assay [3] were 48.7 nM, 351 nM and 75.2 nM, respectively.
Take `C/C=C(\C)C(=O)O[C@@H]1[C@@H](O)[C@@H]2O[C@H]3[C@H](O[C@@H](CCCCC)C/C=C/CCOC(=O)CCC(=O)OC[C@@H](O2)[C@H]1OC(=O)/C=C/c1ccccc1)O[C@H](C)[C@H](OC(C)=O)[C@@H]3O`: the results for the IC50 in [1] and in [2] were 808 nM and 3280 nM, respectively.
Take `C/C=C(\C)C(=O)O[C@@H]1[C@@H](O)[C@@H]2O[C@H]3[C@H](O[C@@H](CCCCC)CCCCCN(C)C(=O)CCC(=O)OC[C@@H](O2)[C@H]1OC(=O)/C=C/c1ccccc1)O[C@H](C)[C@H](OC(C)=O)[C@@H]3O`: the IC50 in assay [1] came to 14.4 nM; in assay [2], 69.2 nM; in [3], 17.5 nM.
As for `C/C=C(\C)C(=O)O[C@@H]1[C@@H](O)[C@@H]2O[C@H]3[C@H](O[C@@H](CCCCC)CC=CCCCC(=O)CCC(=O)OC[C@@H](O2)[C@H]1OC(=O)/C=C/c1ccccc1)O[C@H](C)[C@H](OC(C)=O)[C@@H]3O` (mixture of isomers), the half-inhibitory concentration (IC50) amounted to 68.3 nM in assay [1], 307 nM in assay [2] and 27.2 nM in assay [3].
As to `C/C=C(\C)C(=O)O[C@@H]1[C@@H](O)[C@@H]2O[C@H]3[C@H](O[C@@H](CCC)CCCCCCC(=O)CCC(=O)OC[C@@H](O2)[C@H]1OC(=O)/C=C/c1ccccc1)O[C@H](C)[C@H](OC(C)=O)[C@@H]3O` [IPOMOEASSIN A], the IC50 was 42.6 nM in assay [4]; 109 nM in assay [6]; 64 nM in assay [11]; 20.2 nM in assay [7]; 46.1 nM in assay [8]; 77.8 nM in assay [9].
Consider `C/C=C(\C)C(=O)O[C@@H]1[C@@H](O)[C@@H]2O[C@H]3[C@H](O[C@@H](CCC)CCCCCCC(=O)CCC(=O)OC[C@@H](O2)[C@H]1OC(=O)/C=C/c1ccccc1)O[C@H](C)[C@H](O)[C@@H]3O` [IPOMOEASSIN B], for which the IC50 was 2700 nM in assay [4]; 1070 nM in [6]; 2500 nM in assay [11]; 134 nM in assay [7]; 396 nM in [8].
Consider `C/C=C(\C)C(=O)O[C@@H]1[C@@H](O)[C@@H]2O[C@H]3[C@H](O[C@@H](CCC)CCCCC[C@H](O)C(=O)CCC(=O)OC[C@@H](O2)[C@H]1OC(=O)/C=C/c1ccccc1)O[C@H](C)[C@H](OC(C)=O)[C@@H]3O` [IPOMOEASSIN C], for which the IC50 was 1500 nM in assay [11] and more than 1000 nM in assay [9].
For the compound `C/C=C(\C)C(=O)O[C@@H]1[C@@H](O)[C@@H]2O[C@H]3[C@H](O[C@@H](CCC)CCCCC[C@H](OC(C)=O)C(=O)CCC(=O)OC[C@@H](O2)[C@H]1OC(=O)/C=C/c1ccccc1)O[C@H](C)[C@H](OC(C)=O)[C@@H]3O` [IPOMOEASSIN D], the IC50 stood at 19.9 nM in [4]; 23.2 nM in [6]; 32 nM in assay [11]; 7.9 nM in assay [7]; 11.8 nM in assay [8]; 135 nM in [9].
As for `C/C=C(\C)C(=O)O[C@@H]1[C@@H](O)[C@@H]2O[C@H]3[C@H](O[C@@H](CCC)CCCCC[C@H](OC(C)=O)C(=O)CCC(=O)OC[C@@H](O2)[C@H]1OC(=O)/C=C/c1ccccc1)O[C@H](C)[C@H](O)[C@@H]3O` [IPOMOEASSIN E], the IC50 was 1630 nM in assay [4]; 967 nM in [6]; 4300 nM in assay [11]; 163 nM in assay [7]; 393 nM in [8]; more than 1000 nM in assay [9].
